In the EternaBench riboswitch data:

Tested on: MS2 coat protein
Assay: apparent Kd, MS2 coat protein; higher = weaker binding; RNA-MaP array; FMN 200 µM where present
Summary of the method: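 The apparent Kd is the median of filtered binding-curve fits, one per cluster, to green signal normalised to red-channel RNA signal and control-cluster median Fmax. The clusters were on Illumina sequencing chips, and stalled E. coli RNA polymerase had transcribed the designs on them. Titration used SNAP-549-labelled MS2 coat protein from 0.7 or 1.5 nM, doubling to 3 µM, without and then with constant ligand, in 100 mM Tris-HCl pH 7.5, 80 mM KCl, 4 mM MgCl2, BSA, DTT, yeast tRNA and Tween-20.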

[1] = designed as: OFF switch for flavin mononucleotide, no ligand
[2] = ligand present: flavin mononucleotide, designed as: OFF switch for flavin mononucleotide
[3] = designed as: ON switch for flavin mononucleotide, no ligand
[4] = ligand present: flavin mononucleotide, designed as: ON switch for flavin mononucleotide

Sequence | apparent Kd [1] [nM] | apparent Kd [2] [nM] | apparent Kd [3] [nM] | apparent Kd [4] [nM]
CACGAGUGAGGAUAUAGAGAGGUGAGGCUGAAGUCGCAUAUCUAGAAGGCACAUGAGGAUCACCCAUGUCCCUC | 481 | 503 | – | –
CACUUGGCAGGAUAUGCAAUUUUAGACAUGAGGAUCACCCAUGUGAUCAUUCCAUAUUAUGCAGAAGGGCCUAAAC | 199 | 747 | – | –
CAGAAACAUGAGGAUCACCCAUGUGAGGAUAUGCGUACGUUGUCCGUAGGCGACGUGCGCAGAAGGCACAAAGG | 132 | 256 | – | –
CAGAAGUCAGGAUAUGCUGCUCGUCACUUGCGUGAUGAGUAGCAGAAGGGACAUGAGGAUCACCCAUGUAAAGA | 63.1 | 113 | – | –
CAGCGCUGUUGAGAGGAUAUGCGGUGAUGGACAUGAGGAUCACCCAUGUUAGCGACAGCAUUACGGCAGAAGGCUUCACAGCUGC | – | – | 51.1 | 14.6
CAGCUACCCGAUAUGGGUUCAUGUGCAGAAGGCCAGGUACAUGAGGAUCACCCAUGUAAAGAUAUGGAGGAUAUGUUAGUGAAU | – | – | 149 | 8.99
CAGCUCUGAGGAUAUCCAUCCUCCUACAUGAGGAUCACCCAUGUUUCCCUCUGGGUUUUCGGAGAAGGCAGUUAUU | 238 | 459 | – | –
CAGGUAGACUGAGGAUAUACAUGACUUAGUCUAUCUAGGUCAUAAACCACAUGAGGAUCACCCAUGUAGAAGGCAGUCUGCCUG | 17 | 19.8 | – | –
CAGGUAGCUACAGGAUAUACACGUCUGGAUAAACCAGACGAAUAACCCACAUGAGGAUCACCCAUGUAGAAGGGUAGCUGCCUG | 15.4 | 21.3 | – | –
CAGGUUAGAGGAUAUACGUAGGUACAGAUCUGUGUGUUCCUACAUGAGGAUCACCCAUGUAGAAGGCUAUCCUG | 69.8 | 208 | – | –
CAGUACGGAGGAUAUACAUGAGGAUCACCCAUGUGAGAAAUACUAGUGAGGUCGAUUAGUAGAAGGCUGUACUG | 40.5 | 579 | – | –
CAGUACUGAGGAUAUACAUGAGGAUCACCCAUGUAUCCAAGCUAGGAAACUAGCAAAUGUAGAAGGCAGUACUG | 34.1 | 519 | – | –
CAGUACUGAGGAUAUACAUGAGGAUCACCCAUGUGAAAAAGCUACGAAAGUAGCAAAUGUAGAAGGCAGUACUG | 34.3 | 254 | – | –
CAGUACUGAGGAUAUACAUGAGGAUCACCCAUGUGCCUCAGGUAGGAUACUACCAUUAGUAGAAGGCAGUACUG | 197 | 37.7 | – | –
CAGUACUGAGGAUAUACAUGAGGAUCACCCAUGUGUUCCAGCUAGGAAACUAGCAAAAGUAGAAGGCUGUACUG | 16.9 | 172 | – | –
CAGUACUGAGGAUAUACAUGAGGAUCACCCAUGUGUUCCAGCUGGGAAACUAGCAAAAGUAGAAGGCAGUACUG | 25.5 | 395 | – | –
CAGUCUACAGGAUAUACAUGAGGAUCACCCAUGUAAAUUCACUUUCAGUAGUCUACAUGUAGAAGGGUAGACUG | 21.3 | 40.3 | – | –
CAGUCUACAGGAUAUACAUGAGGAUCACCCAUGUGUAUUCACUUUCAGUAAUCCAUAUGUAGAAGGGUAGACUG | 16.9 | 34.2 | – | –
CAGUGCUGUUGAGAGGAUAUGCGGUGAUGGACAUGAGGAUCACCCAUGUUAGCGACAGCGUUACGGCAGAAGGCUCUACCCACUG | – | – | 49.4 | 22.4
CAUACAGUAGUUAGGAUAUUGCAACGUAUACGGAUCGAGAAGGGACAUGAGGAUCACCCAUGUAGAUUGUAAAG | 37.6 | 30.7 | – | –
CAUCCGAAUGAGAAGGGUCACAUGAGGAUCACCCAUGUGACCUCAUCGAUGACAGGAUAUCAUGGGUGGCAGUGUAAAGUUGGC | 6.6 | 7.04 | – | –

Sequence | apparent Kd [1] [nM] | apparent Kd [2] [nM] | apparent Kd [3] [nM] | apparent Kd [4] [nM]
CAUGACGAAGGAUAUACAUGAGGAUCACCCAUGUGGUCAUGGAAGUACGUGUUCUCGCGUAGAAGGUUGUAAAA | 12.9 | 13.6 | – | –
CAUGAUUGACGAGGAUAUUGUUCUACAUGGCGACGAGAAGGCGUCUGUCACAUGAGGAUCACCCAUGUGAGUCUGGUGAAUGAG | 36.5 | 33.4 | – | –
CAUGUCCUCACAGGAUAUGCACCACUUUGUGGUGCAGAAGGGUGGAUACAUGAGGAUCACCCAUGUGGACAUGAUAUAUUUAAU | – | – | 608 | 57.2
CAUGUCCUCACAGGAUAUGCUGGACUUUGUCCAGCAGAAGGGUGAACAUGAGGAUCACCCAUGUAAAGGACAUGUAUAUUUAAU | – | – | 1080 | 84.3
CAUGUGAGCGAGGAUAUUUUACGGGAAACUUUCAGAGAAGGCGCUACAUGAGGAUCACCCAUGUCCGUCAGUCC | 41.7 | 94.8 | – | –
CAUUAAUAGUAGAAGGGUCAAGUUUUGGGUAGGGCAGGAUAUACGAACAAGAAACAUGAGGAUCACCCAUGUGUCCAUGUCAUG | 33.9 | 29.6 | – | –
CAUUAAUUCAUUAUAGUUAUUAUACAGGAUAUGUUACAUGAGGAUCACCCAUGUAUUCAUGGUAAACAGAAGGGUAAUUCAAGU | 24.9 | 22.6 | – | –
CAUUCAAGCCAGAAGGAGUACACUACAUGAGGAUCACCCAUGUCUAAUACUAGGAUAUGGGCAUCUGGUAAUGUCUAAGGUGCG | – | – | 111 | 128
CAUUCUUUUCCGGAGGAUAUGCUACCCUUUACAUGAGGAUCACCCAUGUUACCCUCUUCUUGUCAGUAGAAGGCCGUUUCUUAAC | – | – | 27.4 | 25.1
CAUUGGUAAGGAUAUGAAUCGAUCUCAGAAAUGAGAUCGAUUCAGAAGGUACAUGAGGAUCACCCAUGUUGAUG | 27.8 | 72.9 | – | –
CCAAUAAGCCAAGGAUAUCAGCCGGGUACGAGGUGAGAAGGUGGCCGAGGGAAUUACGGACAUGAGGAUCACCCAUGUACCCGU | – | – | 4.98 | 4.21
CCAAUUCUGGCAUCCUUAUUACAUGAGGAUCACCCAUGUUGUGAGGAUAUCCCAACCCACGGUCAGGAGAAGGCACAAAGAGGG | 4.9 | 5.01 | – | –
CCACAUGAGGAUCACCCAUGUGACUUCUGUGGCCCGGUGUUGCAGGAUAUCGCAAGGUUAGUUGACGAGAAGGGCGACGGUGGU | 31.1 | 102 | – | –
CCACCCUGAGGAUAUCCACCCUCAUACAUGAGGAUCACCCAUGUUAAUGCCUGAGUUCCCGGAGAAGGCAGAUUCC | 86.5 | 63.8 | – | –
CCACCCUGAGGAUAUCCACCCUCAUACAUGAGGAUCACCCAUGUUCAUCCCUGAGUACCCGGAGAAGGCAGAUUCC | 60.3 | 50.6 | – | –
CCACCUCCUGAGGAUAUUGCAUCACCCGACUGAUAAGAAGGCAGAACAUGAGGAUCACCCAUGUGGGUACUCCC | 82.5 | 77.2 | – | –
CCACGACAUGAGGAUCACCCAUGUCAGGAUAUCCCUCAUUGUAUGAAAAUACAAUGAGGGAGAAGGGACGUGAC | 33.8 | 31.6 | – | –
CCAGCAAAAGUGAGGAUAUGCUGGUCCUUGGAUCAGCAGAAGGCACAUGAGGAUCACCCAUGUCGUGGAGCUGG | 26.2 | 55.3 | – | –
CCAUAAAAGAUCCAAAAUUACAACAUGAGGAUCACCCAUGUGCAGGAUAUCGUGCCAGUGAUGUACGAGAAGGGCAGACUCUGC | 251 | 333 | – | –
CCAUAAUUGAUCCAUUUUUACAACAUGAGGAUCACCCAUGUGCAGGAUAUCGUGAAAGUUAAAUACGAGAAGGGCAAGAACUGC | 272 | 229 | – | –
CCAUCAGCGAACGUAUCGGUUGGACAUGAGGAUCACCCAUGUAGAAGGACAGGAGUAUUACGGCUGUAGGAUAUACAUUUAGUG | 21.3 | 18 | – | –
